Results reported in ChEMBL document CHEMBL1671632, “Genetic basis of multidrug resistance in Acinetobacter baumannii clinical isolates at a tertiary medical center in Pennsylvania” (2008).
Converted amounts (≈) assume the structure as drawn.

Legend:
[1] = test system: Acinetobacter baumannii; experiment: Antimicrobial activity against multidrug-resistant Acinetobacter baumannii expressing aph(3')-Vla gene by Etest method; assay type: functional
[2] = test system: Acinetobacter baumannii; experiment: Antimicrobial activity against multidrug-resistant Acinetobacter baumannii expressing armA gene by Etest method; assay type: functional
[3] = test system: Acinetobacter baumannii; experiment: Antimicrobial activity against multidrug-resistant Acinetobacter baumannii assessed as resistant isolates by disk diffusion method; assay type: functional
Outline: (§1)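 Standard disk diffusion was done on Mueller-Hinton agar with ampicillin-sulbactam, ceftazidime, cefepime, meropenem, tobramycin, gentamicin, ciprofloxacin and tetracycline. Isolates were called susceptible or resistant using CLSI breakpoints.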

[4] = test system: Acinetobacter baumannii; experiment: Antimicrobial activity against multidrug-resistant Acinetobacter baumannii by Etest method; assay type: functional
[5] = test system: Acinetobacter baumannii; experiment: Antimicrobial activity against multidrug-resistant Acinetobacter baumannii expressing aac(6')-1b gene by Etest method; assay type: functional
[6] = test system: Acinetobacter baumannii; experiment: Antimicrobial activity against multidrug-resistant Acinetobacter baumannii assessed as resistant isolates by disk diffusion method in presence of beta-lactamase inhibitor Sulbactam; assay type: functional; outline: as §1
[7] = test system: Acinetobacter baumannii; experiment: Antimicrobial activity against multidrug-resistant Acinetobacter baumannii expressing armA and bla oxa-23 gene assessed as resistant isolates by disk diffusion method; assay type: functional; outline: as §1
[8] = test system: Acinetobacter baumannii; experiment: Antimicrobial activity against Acinetobacter baumannii HE130 lacking bla-OXA-23 gene by Etest method
[9] = test system: Acinetobacter baumannii; experiment: Antimicrobial activity against Acinetobacter baumannii AB017 transformant harboring bla-OXA-23 gene by Etest method; assay type: functional
[10] = test system: Acinetobacter baumannii; experiment: Antimicrobial activity against Acinetobacter baumannii AB026 transformant harboring bla-OXA-23 gene by Etest method; assay type: functional

NCC[C@H](O)C(=O)N[C@@H]1C[C@H](N)[C@@H](O[C@H]2O[C@H](CN)[C@@H](O)[C@H](O)[C@H]2O)[C@H](O)[C@H]1O[C@H]1O[C@H](CO)[C@@H](O)[C@H](N)[C@H]1O [AMIKACIN] showed an MIC [1] of 12 µg/mL (≈ 20.5 µM), an MIC [2] greater than 256 µg/mL and an Activity [3] of 36.7%. For the same compound, the MIC [4] was 128 µg/mL (≈ 219 µM) and the MIC [5] was 2 µg/mL (≈ 3.42 µM).

Work on CC1(C)S[C@@H]2[C@H](NC(=O)[C@H](N)c3ccccc3)C(=O)N2[C@H]1C(=O)O [AMPICILLIN] yielded an Activity [6] of 40.8%.

CO/N=C(\C(=O)N[C@@H]1C(=O)N2C(C(=O)[O-])=C(C[N+]3(C)CCCC3)CS[C@H]12)c1csc(N)n1 [CEFEPIME] gave an Activity [3] of 79.6%.

In the case of CC(C)(O/N=C(\C(=O)N[C@@H]1C(=O)N2C(C(=O)[O-])=C(C[n+]3ccccc3)CS[C@H]12)c1csc(N)n1)C(=O)O [CEFTAZIDIME], the Activity [3] is reported as 87.8%.

O=C(O)c1cn(C2CC2)c2cc(N3CCNCC3)c(F)cc2c1=O [CIPROFLOXACIN] gave an Activity [3] of 95.9%.

Compound C[C@@H](O)[C@H]1C(=O)N2C(C(=O)O)=C(SCCNC=N)C[C@H]12 [IMIPENEM ANHYDROUS] has an Activity [7] of 18.4%, an MIC [8] of 0.5 µg/mL (≈ 1.67 µM) and an MIC [9] of 4 µg/mL (≈ 13.4 µM).

C[C@@H](O)[C@H]1C(=O)N2C(C(=O)O)=C(S[C@@H]3CN[C@H](C(=O)N(C)C)C3)[C@H](C)[C@H]12 [MEROPENEM] was tested, and the MIC [10] was 6 µg/mL (≈ 15.6 µM), the Activity [3] was 22.4% and the MIC [8] was 0.125 µg/mL (≈ 0.326 µM).

For CN(C)[C@@H]1C(O)=C(C(N)=O)C(=O)[C@@]2(O)C(O)=C3C(=O)c4c(O)cccc4[C@@](C)(O)[C@H]3C[C@@H]12 [TETRACYCLINE], the Activity [3] was 79.6%.

Work on NC[C@H]1O[C@H](O[C@H]2[C@H](O)[C@@H](O[C@H]3O[C@H](CO)[C@@H](O)[C@H](N)[C@H]3O)[C@H](N)C[C@@H]2N)[C@H](N)C[C@@H]1O [TOBRAMYCIN] yielded an Activity [3] of 61.2%.

For GENTAMICIN, the Percent resistant isolates [3] was 77.6%.
